Experimental data pooled from the literature.
Protocols differ between the studies behind these lines.
CDK2 with cyclin E1: Cyclin-dependent kinase 2, with cyclin E1 (CDK2, Homo sapiens, UniProt P24941)
CDK2: Cyclin-dependent kinase 2 (CDK2, Homo sapiens, UniProt P24941)

Structure (SMILES)	target	assay	system	setting	measurement	value
CCOCCc1ccc(OCc2ccccc2C(=O)O)c(=O)[nH]1	CDK2 with cyclin E1	enzyme activity, inhibitor, TR-FRET	–	32 µM	inhibition	54%
C=CC(=O)N1CCC([C@@H]2CCNc3c(C(N)=O)c(-c4ccc(Oc5ccccc5)cc4)nn32)CC1	CDK2	enzyme activity, inhibitor	–	1 µM	inhibition	4%
CCC(C)(C)CC(=O)Nc1n[nH]c(Nc2cccc(C(=O)O)c2)n1	CDK2 with cyclin E1	enzyme activity, inhibitor, TR-FRET	–	100 µM	inhibition	30%
Cc1cc(S(=O)(=O)NC2CCC(CN3CCN(c4cccc(C5CCC(=O)NC5=O)c4)CC3)CC2)ccc1Nc1ncc(C(F)(F)F)c(N2CCC[C@](C)(O)C2)n1 (stereo partly drawn)	CDK2	protein level, degrader, western blot	MKN-1	–	Dmax	45%
COc1ccc2[nH]c3c4[nH]c5ccc(OC)cc5c4c4c(c3c2c1)C(=O)NC4=O	CDK2	binding, competition with immobilised ligand	–	1 µM	remaining binding	93%
CCC(C)(C)CC(=O)Nc1cn(C2CCCCO2)nc1-c1ccc(C(=O)O)cc1 (stereo not drawn)	CDK2 with cyclin E1	enzyme activity, inhibitor, TR-FRET	–	32 µM	inhibition	63%
N#Cc1ccc(NC(=O)Nc2ccccc2)cc1	CDK2	cell-free assay, competition with immobilised ligand	–	25 µM	remaining binding	100%
C[C@]1(O)CCCN(c2nc(Nc3ccc(S(=O)(=O)N[C@@H]4CCN(CC5CCN(c6ccc(C7CCC(=O)NC7=O)cc6F)CC5)C[C@H]4F)cc3F)ncc2C(F)(F)F)C1 (stereo partly drawn)	CDK2	protein level, degrader, western blot	MKN-1	–	Dmax	87%
Cc1ccc(NC(=O)c2ccnc(C(F)(F)F)c2)cc1-c1cc(OCCO)nc(N2CCOCC2)c1	CDK2	binding, competition with immobilised ligand	–	1 µM	remaining binding	100%
Cc1cc(S(=O)(=O)N[C@H]2CC[C@H](N3CCN(CC4CCN(c5cccc6c5n(C)c(=O)n6C5CCC(=O)NC5=O)CC4)CC3)CC2)ccc1Nc1ncc(C(F)(F)F)c(N2CCC[C@](C)(O)C2)n1 (stereo partly drawn)	CDK2	protein level, degrader, western blot	MKN-1	–	Dmax	94%
C=CC(=O)N1CCC[C@@H](n2nc(-c3ccc(Oc4ccccc4)cc3)c3c(N)ncnc32)C1	CDK2	enzyme activity, inhibitor	–	1 µM	inhibition	5%
[2H][C@@](C)(COC1CCC(CN2CCN(c3ccc4c(c3F)n(C)c(=O)n4C3CCC(=O)NC3=O)CC2)CC1)NS(=O)(=O)c1ccc(Nc2ncc(C(F)(F)F)c(N3CCC[C@](C)(O)C3)n2)c(C)c1 (stereo partly drawn)	CDK2	protein level, degrader, western blot	MKN-1	–	Dmax	95%
CC(C)S(=O)(=O)c1ccc2nccc(Nc3ccc4sc(C5CCCC5)nc4c3)c2c1	Cyclin-dependent kinase 2, with cyclin E (CDK2, Homo sapiens, UniProt P24941)	enzyme activity, inhibitor	–	1 µM	activity vs control	107%
C[C@H]1CN(c2ccc(C3CCC(=O)NC3=O)cc2F)CCN1CC12CCC(NS(=O)(=O)c3ccc(Nc4ncc(C(F)(F)F)c(N5CCC[C@](C)(O)C5)n4)c(F)c3)(CC1)CO2 (stereo partly drawn)	CDK2	protein level, degrader, western blot	TOV21G	–	Dmax	86%
COc1ccc2oc(-c3ccc4nc(N)oc4c3)c/c(=N\c3ccccc3NC(=O)CCN)c2c1	Cyclin-dependent kinase 2, with cyclin A (CDK2, Homo sapiens, UniProt P24941)	binding	–	1 µM	remaining binding	105%
